Laboratory results as given in ChEMBL document CHEMBL1212735, “Metronidazole resistance in Prevotella spp. and description of a new nim gene in Prevotella baroniae” (2010).
Converted amounts (≈) assume the structure as drawn.

How the values were obtained:
Type in all cases: functional
Prevotella bivia [1] = assay: Antimicrobial activity against Prevotella bivia LBN 333 deficient in nim gene assessed as inhibition of growth at 48 hrs by agar dilution method; settings: LBN 333, 48 h
Procedure, shortened: (§1)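 Metronidazole MIC by agar dilution (CLSI M11-A7) on brucella agar with 5% sheep blood, hemin and vitamin K1. Plates were read after 48 h at 35°C under anaerobic conditions. Susceptible was MIC ≤ 4 μg/ml and resistant MIC ≥ 8 μg/ml (EUCAST). B. fragilis ATCC 25285T and B. thetaiotaomicron ATCC 29741 were run as controls. Duplicate assays.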

Prevotella baroniae [2] = assay: Antimicrobial activity against Prevotella baroniae LBN 430 expressing nimI gene assessed as inhibition of growth after three consecutive subcultures on compound free medium by agar dilution method; settings: Segatella baroniae
Procedure, shortened: (§2)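 Stability of induced resistance: metronidazole-selected isolates were subcultured three consecutive times on drug-free brucella blood agar (5% sheep blood, hemin, vitamin K1) under anaerobic conditions, then MIC was redetermined by CLSI agar dilution. Resistance was called stable if the MIC held within ±1 dilution. Duplicate experiments.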

Prevotella bivia [3] = assay: Antimicrobial activity against slow growing colonies of Prevotella bivia LBN 445 deficient in nim gene assessed as inhibition of growth at 48 hrs by agar dilution method; settings: LBN 445, 48 h
Procedure, shortened: (§3)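 Metronidazole MIC by agar dilution per CLSI M11-A7 on brucella agar with 5% sheep blood, hemin and vitamin K1. Plates incubated anaerobically at 35°C and read at 48 h, with a second reading after a further 72 h. B. fragilis ATCC 25285T and B. thetaiotaomicron ATCC 29741 served as controls. Done in duplicate; EUCAST breakpoints applied (S ≤4, R ≥8 μg/ml).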

Prevotella baroniae [4] = assay: Antimicrobial activity against Prevotella baroniae DSM 16972T expressing nimI gene assessed as inhibition of growth after three consecutive subcultures on compound free medium by agar dilution method; settings: Segatella baroniae; procedure, shortened: as §2
Prevotella bivia [5] = assay: Antimicrobial activity against Prevotella bivia LBP 69 deficient in nim gene assessed as inhibition of growth at 48 hrs by agar dilution method; settings: LBP 69, 48 h; procedure, shortened: as §1
Prevotella bivia [6] = assay: Antimicrobial activity against slow growing colonies of Prevotella bivia LBN 374 deficient in nim gene assessed as inhibition of growth at 48 hrs by agar dilution method; settings: LBN 374, 48 h; procedure, shortened: as §3
Prevotella bivia [7] = assay: Antimicrobial activity against Prevotella bivia LBN 365 deficient in nim gene assessed as inhibition of growth at 48 hrs by agar dilution method; settings: LBN 365, 48 h; procedure, shortened: as §1
Prevotella bivia [8] = assay: Antimicrobial activity against slow growing colonies of Prevotella bivia LBP 51 deficient in nim gene assessed as inhibition of growth at 48 hrs by agar dilution method; settings: LBP 51, 48 h; procedure, shortened: as §3
Prevotella nanceiensis [9] = assay: Antimicrobial activity against slow growing colonies of Prevotella nanceiensis LBN 410 deficient in nim gene assessed as inhibition of growth at 48 hrs by agar dilution method; settings: Hoylesella nanceiensis, LBN 410, 48 h; procedure, shortened: as §3
Prevotella nanceiensis [10] = assay: Antimicrobial activity against Prevotella nanceiensis LBN 297 deficient in nim gene assessed as inhibition of growth at 48 hrs by agar dilution method; settings: Hoylesella nanceiensis, LBN 297, 48 h; procedure, shortened: as §1
Prevotella bivia [11] = assay: Antimicrobial activity against slow growing colonies of Prevotella bivia LBN 478 deficient in nim gene assessed as inhibition of growth at 48 hrs by agar dilution method; settings: LBN 478, 48 h; procedure, shortened: as §3
Prevotella nanceiensis [12] = assay: Antimicrobial activity against Prevotella nanceiensis LBN 293b deficient in nim gene assessed as inhibition of growth at 48 hrs by agar dilution method; settings: Hoylesella nanceiensis; procedure, shortened: as §1
Prevotella bivia [13] = assay: Antimicrobial activity against slow growing colonies of Prevotella bivia LBP 52 deficient in nim gene assessed as inhibition of growth at 48 hrs by agar dilution method; settings: LBP 52, 48 h; procedure, shortened: as §3
Prevotella bivia [14] = assay: Antimicrobial activity against slow growing colonies of Prevotella bivia LBP 4 deficient in nim gene assessed as inhibition of growth at 48 hrs by agar dilution method; settings: LBP 4, 48 h; procedure, shortened: as §3
Prevotella bivia [15] = assay: Antimicrobial activity against Prevotella bivia LBN 374 deficient in nim gene assessed as inhibition of growth at 48 hrs by agar dilution method; settings: LBN 374, 48 h; procedure, shortened: as §1
Prevotella baroniae [16] = assay: Antimicrobial activity against Prevotella baroniae LBN 432 expressing nimI gene assessed as inhibition of growth after several passages on plates containing increasing concentration of compound by agar dilution method; settings: Segatella baroniae
Procedure, shortened: (§4)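 Induction of metronidazole resistance: bacterial suspensions inoculated onto brucella blood agar (5% sheep blood, hemin, vitamin K1) containing metronidazole at increasing concentrations, grown anaerobically at 37°C. Colonies growing at the highest concentration were retested for MIC by CLSI agar dilution on the same agar. Duplicate experiments.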

Prevotella baroniae [17] = assay: Antimicrobial activity against Prevotella baroniae LBP19 expressing nimI gene assessed as inhibition of growth after several passages on plates containing increasing concentration of compound by agar dilution method; settings: Segatella baroniae; procedure, shortened: as §4
Prevotella nanceiensis [18] = assay: Antimicrobial activity against slow growing colonies of Prevotella nanceiensis LBP 66 deficient in nim gene assessed as inhibition of growth at 48 hrs by agar dilution method; settings: Hoylesella nanceiensis, LBP 66, 48 h; procedure, shortened: as §3
Prevotella nanceiensis [19] = assay: Antimicrobial activity against Prevotella nanceiensis LBN 410 deficient in nimI gene assessed as inhibition of growth after several passages on plates containing increasing concentration of compound by agar dilution method; settings: Hoylesella nanceiensis; procedure, shortened: as §4
Bacteroides fragilis = assay: Antimicrobial activity against Bacteroides fragilis ATCC 25285T deficient in nimI gene assessed as inhibition of growth after several passages on plates containing increasing concentration of compound by agar dilution method; procedure, shortened: as §4
Prevotella bivia [20] = assay: Antimicrobial activity against Prevotella bivia LBP 78 deficient in nim gene assessed as inhibition of growth at 48 hrs by agar dilution method; settings: LBP 78, 48 h; procedure, shortened: as §1
Prevotella buccae = assay: Antimicrobial activity against Prevotella buccae LBN 465 deficient in nimI gene assessed as inhibition of growth after several passages on plates containing increasing concentration of compound by agar dilution method; settings: Segatella buccae; procedure, shortened: as §4
Prevotella baroniae [21] = assay: Antimicrobial activity against Prevotella baroniae LBN 432 expressing nim gene assessed as inhibition of growth at 48 hrs by agar dilution method; settings: Segatella baroniae, LBN 432, 48 h; procedure, shortened: as §1
Prevotella bivia [22] = assay: Antimicrobial activity against Prevotella bivia LBN 478 deficient in nim gene assessed as inhibition of growth at 48 hrs by agar dilution method; settings: LBN 478, 48 h; procedure, shortened: as §1
Prevotella bivia [23] = assay: Antimicrobial activity against slow growing colonies of Prevotella bivia LBN 332 deficient in nim gene assessed as inhibition of growth at 48 hrs by agar dilution method; settings: LBN 332, 48 h
Procedure, shortened: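 Slowly growing colonies inside the Etest inhibition zone, seen after prolonged incubation (an additional 72 h after the 48 h reading), were subcultured without antibiotic. They were then retested for metronidazole MIC by agar dilution on supplemented brucella blood agar under anaerobic conditions.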

Prevotella bivia [24] = assay: Antimicrobial activity against slow growing colonies of Prevotella bivia LBP 69 deficient in nim gene assessed as inhibition of growth at 48 hrs by agar dilution method; settings: LBP 69, 48 h; procedure, shortened: as §3
Prevotella bivia [25] = assay: Antimicrobial activity against Prevotella bivia LBN 346 deficient in nim gene assessed as inhibition of growth at 48 hrs by agar dilution method; settings: LBN 346, 48 h
Procedure, shortened: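 Agar dilution MIC on brucella agar with 5% sheep blood, hemin and vitamin K1, following CLSI M11-A7. Plates read after 48 h at 35°C under anaerobic conditions, with B. fragilis ATCC 25285T and B. thetaiotaomicron ATCC 29741 as controls. Assays in duplicate. Isolates kept at −80°C in brucella broth with 15% glycerol. Interpretation used EUCAST breakpoints (S ≤4, R ≥8 μg/ml).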

In the case of Cc1ncc([N+](=O)[O-])n1CCO [METRONIDAZOLE], the MIC (Prevotella bivia [1]) is reported as 2 µg/mL (≈ 11.7 µM), the MIC (Prevotella baroniae [2]) is reported as 128 µg/mL (≈ 748 µM) and the MIC (Prevotella bivia [3]) is reported as 16 µg/mL (≈ 93.5 µM). The MIC (Prevotella baroniae [4]) was 16 µg/mL (≈ 93.5 µM), the MIC (Prevotella bivia [5]) was 2 µg/mL (≈ 11.7 µM) and the MIC (Prevotella bivia [6]) was 8 µg/mL (≈ 46.7 µM). For the same compound, the MIC (Prevotella bivia [7]) was 4 µg/mL (≈ 23.4 µM), the MIC (Prevotella bivia [8]) was 32 µg/mL (≈ 187 µM) and the MIC (Prevotella nanceiensis [9]) was 32 µg/mL (≈ 187 µM). For the same compound, the MIC (Prevotella nanceiensis [10]) was 2 µg/mL (≈ 11.7 µM), the MIC (Prevotella bivia [11]) was 8 µg/mL (≈ 46.7 µM) and the MIC (Prevotella nanceiensis [12]) was 2 µg/mL (≈ 11.7 µM). The MIC (Prevotella bivia [13]) was 16 µg/mL (≈ 93.5 µM), the MIC (Prevotella bivia [14]) was 32 µg/mL (≈ 187 µM) and the MIC (Prevotella bivia [15]) was 2 µg/mL (≈ 11.7 µM). For the same compound, the MIC (Prevotella baroniae [16]) was 64 µg/mL (≈ 374 µM), the MIC (Prevotella baroniae [17]) was 128 µg/mL (≈ 748 µM) and the MIC (Prevotella nanceiensis [18]) was 8 µg/mL (≈ 46.7 µM). It also gave an MIC (Prevotella nanceiensis [19]) of 256 µg/mL (≈ 1500 µM), an MIC (Bacteroides fragilis) of 256 µg/mL (≈ 1500 µM) and an MIC (Prevotella bivia [20]) of 4 µg/mL (≈ 23.4 µM). For the same compound, the MIC (Prevotella buccae) was 128 µg/mL (≈ 748 µM), the MIC (Prevotella baroniae [21]) was 2 µg/mL (≈ 11.7 µM) and the MIC (Prevotella bivia [22]) was 4 µg/mL (≈ 23.4 µM). It also gave an MIC (Prevotella bivia [23]) of 32 µg/mL (≈ 187 µM), an MIC (Prevotella bivia [24]) of 8 µg/mL (≈ 46.7 µM) and an MIC (Prevotella bivia [25]) of 1 µg/mL (≈ 5.84 µM).
